Calls of active or inactive are those of the source. The calls are words filed in the database; no cut-off is given here.
Columns and labels:
Mus musculus [1] = species on record: Mus musculus; experiment: Stimulation of prostanoid receptor-mediated cAMP-[14C] production in Charles River CD-1 mouse ovary at 0.1 ug/ml preincubated with adenine-8-[14C] for 1 hr followed by compound addition measured after 30 mins in presence of theophylline relative to control; format: tissue-based; details: Female gonad
How it was run: (§1)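 Ovaries from virgin female mice over 70 days old, denuded of fat; three ovaries (15-25 mg) per flask in aerated Krebs-Ringer phosphate pH 7.2 with 1 μCi adenine-8-¹⁴C, 1 h at 37 °C with shaking. Theophylline and compound (in Me₂SO) added, then 30 min at 37 °C. Stopped with TCA, tissue homogenized, ¹⁴C-cAMP isolated. Fold increase = treated/untreated cAMP; 2-3-fold taken as significant.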

Mus musculus [2] = species on record: Mus musculus; experiment: Stimulation of prostanoid receptor-mediated cAMP-[14C] production in Charles River CD-1 mouse ovary at 1 ug/ml preincubated with adenine-8-[14C] for 1 hr followed by compound addition measured after 30 mins in presence of theophylline relative to control; format: tissue-based; details: Female gonad; how it was run: as §1
Mus musculus [3] = species on record: Mus musculus; experiment: Stimulation of prostanoid receptor-mediated cAMP-[14C] production in Charles River CD-1 mouse ovary at 10 ug/ml preincubated with adenine-8-[14C] for 1 hr followed by compound addition measured after 30 mins in presence of theophylline relative to control; format: tissue-based; details: Female gonad; how it was run: as §1
Mus musculus [4] = species on record: Mus musculus; experiment: Stimulation of prostanoid receptor-mediated cAMP-[14C] production in Charles River CD-1 mouse ovary at 25 ug/ml preincubated with adenine-8-[14C] for 1 hr followed by compound addition measured after 30 mins in presence of theophylline relative to control; format: tissue-based; details: Female gonad; how it was run: as §1
Mus musculus [5] = species on record: Mus musculus; experiment: Stimulation of prostanoid receptor-mediated cAMP-[14C] production in Charles River CD-1 mouse ovary at 100 ug/ml preincubated with adenine-8-[14C] for 1 hr followed by compound addition measured after 30 mins in presence of theophylline relative to control; format: tissue-based; details: Female gonad; how it was run: as §1
Cavia porcellus [6] = experiment: Antithrombotic activity in po dosed guinea pig assessed as inhibition of collagen-induced platelet aggregation; format: functional
Bos taurus = species on record: Bos taurus; experiment: Inhibition of cAMP phosphodiesterase in beef heart using cAMP as substrate at 100 ug/ml
How it was run: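 Beef heart cAMP phosphodiesterase tested against 0.4 mM cAMP substrate.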

Mus musculus [7] = species on record: Mus musculus; experiment: Stimulation of prostanoid receptor-mediated cAMP-[14C] production in Charles River CD-1 mouse ovary at 0.01 ug/ml preincubated with adenine-8-[14C] for 1 hr followed by compound addition measured after 30 mins in presence of theophylline relative to control; format: tissue-based; details: Female gonad; how it was run: as §1
Mus musculus [8] = species on record: Mus musculus; experiment: Stimulation of prostanoid receptor-mediated cAMP-[14C] production in Charles River CD-1 mouse ovary at 0.05 ug/ml preincubated with adenine-8-[14C] for 1 hr followed by compound addition measured after 30 mins in presence of theophylline relative to control; format: tissue-based; details: Female gonad; how it was run: as §1
Cavia porcellus [9] = experiment: Antithrombotic activity in ip dosed guinea pig assessed as inhibition of collagen-induced platelet aggregation; format: functional

## CCCCC[C@H](O)CCCN(CCCCCCC(=O)O)S(C)(=O)=O
Mus musculus [1]
  fold change (FC): 1
Mus musculus [2]
  fold change (FC): 8
Mus musculus [3]
  fold change (FC): 54
Mus musculus [4]
  fold change (FC): 55
Mus musculus [5]
  fold change (FC): 68
Cavia porcellus [6]
  ED50: 5 mg/kg

## CCCCC[C@@H](O)CCCN(CCCCCCC(=O)O)S(C)(=O)=O
Mus musculus [3]
  fold change (FC): 23
Mus musculus [4]
  fold change (FC): 25
Mus musculus [5]
  fold change (FC): 45
Cavia porcellus [6]
  ED50: 8.2 mg/kg

## CCCCCCCCCN(CCCCCCC(=O)O)S(C)(=O)=O
Mus musculus [3]
  fold change (FC): 13
Mus musculus [4]
  fold change (FC): 14
Mus musculus [5]
  fold change (FC): 15

## CCCCC[C@H](O)CCC1CCC(=O)[C@@H]1CCCCCCC(=O)O (some centres undefined)
Mus musculus [2]
  fold change (FC): 10
Mus musculus [3]
  fold change (FC): 25
Mus musculus [4]
  fold change (FC): 26
Mus musculus [5]
  fold change (FC): 19

## CS(=O)(=O)N(CCCCCCC(=O)O)CCCC1(O)CCCCC1
Mus musculus [3]
  fold change (FC): 3
Mus musculus [4]
  fold change (FC): 5
Mus musculus [5]
  fold change (FC): 10

## CCCCCC(O)CCCN(CCCCCCC(=O)O)S(C)(=O)=O (racemic)
Mus musculus [3]
  fold change (FC): 40
Mus musculus [4]
  fold change (FC): 56
Mus musculus [5]
  fold change (FC): 61
Cavia porcellus [6]
  ED50: 6 mg/kg
Bos taurus
  inhibition: inactive

## CCCCCC(O)/C=C/CN(C/C=C\CCCC(=O)O)S(C)(=O)=O (racemic)
Mus musculus [3]
  fold change (FC): 11
Mus musculus [4]
  fold change (FC): 19
Mus musculus [5]
  fold change (FC): 27

## CCCCCC(O)C#CCN(CCCCCCC(=O)O)S(C)(=O)=O (racemic)
Mus musculus [3]
  fold change (FC): 21
Mus musculus [4]
  fold change (FC): 21
Mus musculus [5]
  fold change (FC): 36

## CCCCCC(O)CCCC(CCCCCCC(=O)O)C(C)=O (racemic)
Mus musculus [1]
  fold change (FC): 1
Mus musculus [2]
  fold change (FC): 2
Mus musculus [3]
  fold change (FC): 11
Mus musculus [4]
  fold change (FC): 14
Mus musculus [5]
  fold change (FC): 23

## CCCCCC(O)CCCN(C/C=C\CCCC(=O)O)S(C)(=O)=O (racemic)
Mus musculus [3]
  fold change (FC): 16
Mus musculus [4]
  fold change (FC): 18
Mus musculus [5]
  fold change (FC): 37

## CCCCCC(O)CCCN(CC#CCCCC(=O)O)S(C)(=O)=O (racemic)
Mus musculus [3]
  fold change (FC): 21
Mus musculus [4]
  fold change (FC): 30
Mus musculus [5]
  fold change (FC): 39

## CCCCCC(O)CCCN(CCCCOCC(=O)O)S(C)(=O)=O (racemic)
Mus musculus [3]
  fold change (FC): 24
Mus musculus [4]
  fold change (FC): 27
Mus musculus [5]
  fold change (FC): 38

## CCCCC[C@H](O)/C=C/[C@H]1[C@H](O)CC(=O)[C@@H]1CCCCCCC(=O)O [ALPROSTADIL]
Mus musculus [7]
  fold change (FC): 8
Mus musculus [8]
  fold change (FC): 25
Mus musculus [1]
  fold change (FC): 29
Mus musculus [2]
  fold change (FC): 54
Mus musculus [3]
  fold change (FC): 60
Mus musculus [4]
  fold change (FC): 62
Mus musculus [5]
  fold change (FC): 62
Cavia porcellus [6]
  Activity: inactive
Cavia porcellus [9]
  ED50: 0.02 mg/kg

Source: ChEMBL document CHEMBL3272123, “11,12-secoprostaglandins. 4. 7-(N-alkylmethanesulfonamido) heptanoic acids” (1977)
